From paper PMC8052301 (Biochemical and biophysical research communications, 2021)
Ends that are not written are not given here. * marks the point of attachment. FITC = O=C1OC2(c3ccc(O)cc3Oc3cc(O)ccc32)c2ccc(NC(=S)*)cc21; Ahx = NCCCCCC(=O)O

What was measured:
[1] = molecular target: FITC-IP3R1^1898-1929 (mouse) (UniProt P11881); test: fluorescence polarisation
[2] = molecular target: FITC-IP3R1^1898-1940 (mouse) (UniProt P11881); test: fluorescence polarisation
[3] = molecular target: FITC-IP3R1^1904-1940 (mouse) (UniProt P11881); test: fluorescence polarisation
IP3R1 = conditions: ref [3]; cited from earlier work
3F-Bok^WT = test: Anti-HA IP of IP3R1-HA constructs and co-IP of 3F-Bok^WT from HEK-3KO cells; format: cell-based, mouse; conditions: IP3R1-HA and 3F-Bok co-transfected, immunoblot
Procedure, shortened: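 Cotransfection uses full-length C-terminally HA-tagged mouse IP3R1 and N-terminally 3xFlag-tagged mouse Bok, with 1-2 μg cDNA and PEI, in HEK-3KO cells seeded at 6-8x10^5/well and transfected ~24 h later. Rabbit anti-HA precipitates from lysates. Blots of precipitates and inputs are probed with mouse anti-HA and anti-Bok, with p97 as input loading control. Detection is by ECL after SDS-PAGE and nitrocellulose transfer.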

HEK-3KO cells = test: Cellular fractionation into cytosol and crude membrane, immunoblot; format: cell-based; conditions: for localization on co-expression of IP3R1-HA^WT and 3F-Bok^WT: IP3R1-HA^WT and 3F-Bok^WT co-expressed; for localization, expressed alone: cytosol / membrane fractions
Procedure, shortened: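 HEK-3KO cells are PEI-transfected (1-2 μg cDNA) with tagged mouse constructs, harvested in ice-cold homogenization buffer and sonicated. They are then spun at 20,000xg for 60 min at 4°C. The supernatant gives the cytosol fraction, and the pellet, resuspended in buffer, gives crude membranes. Fractions go through SDS-PAGE and ECL immunoblot, with transaldolase as the cytosol marker and Hrd1 as the membrane marker.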

3F-Bok^ΔTM = test: Anti-HA IP and co-IP of TM domain-lacking constructs from HEK-3KO cells; format: cell-based, mouse; conditions: immunoblot
Procedure, shortened: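 HEK-3KO cells (6-8x10^5/well) are transfected ~24 h after seeding with 1-2 μg cDNA using PEI. Constructs are mouse IP3R1 with a C-terminal HA tag, truncated to aa 1-2264, and mouse Bok with an N-terminal 3xFlag tag, truncated to aa 1-187. Lysates are immunoprecipitated with rabbit anti-HA. Samples are heated (37°C 30 min or boiled 5 min), run on SDS-PAGE, blotted to nitrocellulose and detected by ECL. p97 is the input loading control.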

HS-Bok = molecular target: T1, HS-Bok (Mus musculus, UniProt O35425); test: Fluorescence polarization; format: binding; conditions: FP, PBS pH 7.4 / 0.1% BSA
T1 sequence (O35425 1-213): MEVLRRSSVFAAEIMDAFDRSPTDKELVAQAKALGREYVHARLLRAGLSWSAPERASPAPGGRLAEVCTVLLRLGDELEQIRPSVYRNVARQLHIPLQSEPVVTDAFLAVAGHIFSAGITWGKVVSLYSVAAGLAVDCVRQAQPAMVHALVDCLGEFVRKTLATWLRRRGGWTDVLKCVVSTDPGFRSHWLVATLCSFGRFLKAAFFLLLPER

HS-HA = test: FP of FITC-conjugated peptide with negative control HS-HA; format: binding; conditions: PBS pH 7.4 / 0.1% BSA, FITC-IP3R1^1898-1940
HS-IP3R1 = format: binding, mouse; conditions: PBS / 0.1% BSA, 16h at 4°C, anti-IP3R1^1884-1903 IP, immunoblot
Procedure, shortened: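 His-SUMO-tagged mouse Bok and IP3R1 fragments, plus an HA-tag control, are expressed in E. coli BL21-CodonPlus(DE3)-RIPL. Cells are grown at 37°C to OD600 ~0.6, then induced with 1 mM IPTG for ~18 h at 16°C. Protein is purified on Ni-NTA in pH 7.4 phosphate buffer and eluted with 400 mM imidazole. Mixtures are immunoprecipitated with rabbit anti-IP3R1 (aa 1884-1903) and probed by immunoblot.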

## HS-Bok (from UniProt O35425 1-213) (natural protein)
[1]
  Kd: 265 nM
[2]
  Kd: 64 nM
[3]
  Kd: 398 nM

## Bcl-xL: Bcl-2 family protein reported to interact with IP3Rs
IP3R1
  strength of interaction with IP3R1 relative to Bok: much less strongly than Bok

## IP3R1-HA^Δ1916-1917: IP3R1-HA deletion mutant, Bok binding-deficient
3F-Bok^WT
  co-IP of 3F-Bok^WT: failed to co-IP 3F-Bok^WT

## IP3R1-HA^Δ1909-1941: IP3R1-HA construct with the largest deletion
3F-Bok^WT
  co-IP of 3F-Bok^WT: did not co-IP 3F-Bok^WT

## IP3R1-HA^WT: mouse IP3R1 tagged at the C-terminus with an HA epitope
3F-Bok^WT
  co-IP of 3F-Bok^WT: allowed for efficient co-IP of 3F-Bok^WT
HEK-3KO cells
  localization on co-expression of IP3R1-HA^WT and 3F-Bok^WT: the same localization is maintained
  localization, expressed alone: localize completely to membranes

## IP3R1-HA^Δ1920-1921: IP3R1-HA deletion mutant
3F-Bok^WT
  co-IP of 3F-Bok^WT: failed to co-IP 3F-Bok^WT

## IP3R1-HA^ΔTM, Δ1916-1917: lacks TM domains and the ability to bind Bok
HEK-3KO cells
  localization upon co-transfection of 3F-Bok^WT: an effect not seen

## IP3R1-HA^Δ1917: IP3R1-HA deletion mutant
3F-Bok^WT
  co-IP of 3F-Bok^WT: failed to co-IP 3F-Bok^WT

## IP3R1-HA^ΔTM: contains amino acids 1-2264 of IP3R1
HEK-3KO cells
  localization upon co-transfection of 3F-Bok^WT: becomes more membrane-associated
  localization, expressed alone: predominantly cytosolic
3F-Bok^ΔTM
  co-IP of cytosolic 3F-Bok^ΔTM and IP3R1-HA^ΔTM: strongly co-IP

## Bcl-2: Bcl-2 family protein reported to interact with IP3Rs
IP3R1
  strength of interaction with IP3R1 relative to Bok: much less strongly than Bok

## {FITC-Ahx}-KKAKEPTTQITEEVRDQLLEASAATRKAFTTFRREADPDDHYQ (N-terminus assumed) [FITC-IP3R1^1898-1940]
HS-Bok
  binding to HS-Bok (in words): bound with high affinity
HS-HA
  binding to HS-HA (in words): but not negative control HS-HA

## FITC-IP3R1^1907-1921: shorter peptide which encompasses just the ANCHOR2 "peak" shown in Figure 1C (ITEEVRDQLLEASAA; also: FITC-conjugated, position not given here)
HS-Bok
  binding to HS-Bok (in words): does not bind to HS-Bok at all

B1: HS-Bok: bacterially expressed, His-sumo (HS) tagged mouse Bok (protein, UniProt O35425 1-213, looked up)
Bcl-2-related ovarian killer …: T1 sequence (O35425 1-213)
modifications: His-SUMO tag
HS-IP3R1
  co-IP with HS-IP3R1: strong co-IP

B2: 3F-Bok^WT: Bok from mouse tagged at the N-terminus with a 3xFlag epitope (protein)
chain: T1 sequence (O35425 1-213)
modifications: left off: 3xFlag, N-terminal, kept
HEK-3KO cells
  localization on co-expression of IP3R1-HA^WT and 3F-Bok^WT: the same localization is maintained, with an increase in Bok expression level
  localization, expressed alone: localize completely to membranes

B3: 3F-Bok^ΔTM: contains amino acids 1-187 of Bok (protein)
chain: MEVLRRSSVFAAEIMDAFDRSPTDKELVAQAKALGREYVHARLLRAGLSWSAPERASPAPGGRLAEVCTVLLRLGDELEQIRPSVYRNVARQLHIPLQSEPVVTDAFLAVAGHIFSAGITWGKVVSLYSVAAGLAVDCVRQAQPAMVHALVDCLGEFVRKTLATWLRRRGGWTDVLKCVVSTDPGFR
modifications: left off: 3xFlag, N-terminal, kept
HEK-3KO cells
  localization, expressed alone: predominantly cytosolic
